Results on 96 molecules are retold here after ChEMBL document CHEMBL4513216, “Probing the Open Global Health Chemical Diversity Library for Multistage-Active Starting Points for Next-Generation Antimalarials” (ACS Infect Dis, 2020).

The data set is described as follows: Toxicity liver stage against HepG2, at 10uM. It is filed as cell-based. Also noted: test concentration 10 uM, cell line HepG2-A16-CD81EGFP. As to conditions: human, HepG2-A16-CD81EGFP cells; read-out: INHIBITION
The essentials:
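Uninfected HepG2-A16-CD81EGFP cells, 3 × 10^3 per well, 1536-well, plated on prespotted compound at 10 μM final, parasite-free screening media added to match infected plates; puromycin 10 μM positive, DMSO 0.5% negative; run in parallel with 48 h PbLuc assay at 37 °C, 5% CO2; viability by CellTiter-Glo luminescence, normalized to controls.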
For `COc1ccc(/C=C/CN2CCN(c3ncccc3C(N)=O)CC2)cc1`, the cytotoxicity at 10 µM is -8.88%. As to `Cc1cccc(OCC(=O)N(C)C2CCN(CC3CCOC3)CC2)c1` (stereo unspecified), the cytotoxicity at 10 µM was -6.22%. Next, `Cc1c(Cl)cccc1NC(=O)N1CCC2(CC1)NC(=O)CC2C(=O)O` (stereo unspecified): -1%; `O=C(CCn1cc(Cl)cn1)Nc1nncs1`: -9.61%. For `Cn1cnc2c1CCN(Cc1nc(Cc3ccccc3)no1)C2`, the cytotoxicity at 10 µM was -7.99%. As for `CCCc1nn(C2CCN(C3CC3)C2=O)c(=O)o1` (stereo unspecified), the cytotoxicity at 10 µM was -13.7%. The result for `O=C1CO[C@H]2CN(Cc3c[nH]c4ccccc34)C[C@H]2N1` reads 1.61%; that for `CCNC(=O)NC1CCCN(c2ccc(C)cc2)C1=O` (stereo unspecified), 0.732%; that for `CC(C)c1noc(CS(=O)(=O)CC(=O)NCC(F)(F)F)n1`, 7.62%. For the molecule `Cn1cc(CN2CCCC23CCN(S(C)(=O)=O)CC3)cn1`, the cytotoxicity at 10 µM was -82.1%. For `O=C1CC(C(=O)N2CCc3sccc3C2)CN1Cc1cccnc1` (stereo unspecified), the cytotoxicity at 10 µM was -1.18%. As for `Cc1noc([C@@H]2C[C@@H]3CCN(c4nnc(C)s4)C[C@H]3O2)n1`, the cytotoxicity at 10 µM was 5.35%.

`Cc1cccc(-c2noc(CN3CCCC3Cn3cccn3)n2)c1` (stereo unspecified): the cytotoxicity at 10 µM is 1.68%. For the molecule `Cn1cc(CCCN2CCCC(c3cc(C(F)(F)F)[nH]n3)C2)cn1` (stereo unspecified), the cytotoxicity at 10 µM was -2.59%. Turning to `CCC(CC)C(O)CNC(=O)Nc1cccc(-c2nccn2C)c1` (stereo unspecified), the cytotoxicity at 10 µM is -1.39%. With `Cc1sc(C(=O)NS(C)(=O)=O)cc1-c1ccc(F)cc1`, the cytotoxicity at 10 µM turned out to be 2.53%. The result for `O=C(c1cc(COc2ccc3c(c2)OCO3)[nH]n1)N1CCCC(O)C1` (stereo unspecified) reads -8.07%. `COCCN1CCC2(CC1)CC(c1cccnc1)CO2` (stereo unspecified): the cytotoxicity at 10 µM was -3.21%. In the case of `COCCN(CCOC)C(=O)c1sc(C)nc1C`, the cytotoxicity at 10 µM is 2.16%.

As to `CC(C)N(C)CCNC(=O)N(C)CC1CCOCC1`, the cytotoxicity at 10 µM was -17.2%. The result for `Cc1nc(N2CCN(C(=O)c3ccncc3)CC2)c2c(n1)c(C)nn2C` reads 10.3%. As for `NC(=O)CN(Cc1ncc(-c2ccc(F)cc2)o1)C1CCCC1`, the cytotoxicity at 10 µM was -6.19%. The result for `Cc1cccc(=O)n1CCC(=O)N(C)Cc1cccc2ncccc12` reads 0.66%; that for `O=C(c1ccncn1)N1CCC[C@]2(C[C@@H](OCC3CC3)CO2)C1`, -78.9%. Next, `CN1CCCN(C(=O)c2cc(-c3cc[nH]n3)n3ccccc23)CC1`: 11%; `COCc1cc(NCCc2ccc(OC)cc2)n2nccc2n1`: 0.266%; `O=C(c1cscn1)N1C[C@@H]2C[C@@H](c3nnc(C4CC4)o3)O[C@@H]2C1`: -16.9%.

Turning to `Fc1cccc(OC2CCN(Cc3ncc[nH]3)CC2)c1`, the cytotoxicity at 10 µM is -31.2%.

Consider `CNC(=O)c1nc2c(s1)CCN(C(=O)Cc1ccc(OC)cc1)CC2`, for which the cytotoxicity at 10 µM came to 4.76%. Next, `O=C(N[C@@H]1CN(c2ncccn2)[C@@H]2CCCO[C@@H]21)c1cscn1`: -142%.

For the molecule `O=C(c1ccc(F)cc1F)N1CC[C@H](O)[C@@H](N2CCOCC2)CC1`, the cytotoxicity at 10 µM amounted to 2.62%. `Cn1ccnc1S(=O)(=O)C(C(=O)N1CCCCC1)c1ccccc1` (stereo unspecified): the cytotoxicity at 10 µM is 24.5%.

For the molecule `CC(=O)N1CC[C@@]2(C(=O)Nc3ccccc3)CCN(S(C)(=O)=O)CC[C@@H]12`, the cytotoxicity at 10 µM is 2.96%. Next, `CC(C)Oc1ccccc1CNC(=O)N(C)C(C)CS(C)(=O)=O` (stereo unspecified): -48.4%. The result for `CC(C)CS(=O)(=O)NC(=O)c1ccc2c(c1)ncn2C` reads -9.94%; that for `Cc1ccc(-c2nnc(CN3CC(n4cc(C)cn4)C3)o2)cc1`, 2.48%; that for `OCC1CCCN1c1cc(NCCc2ccccn2)ncn1` (stereo unspecified), -0.813%.

As to `COc1cccc(C(=O)N2CCCC(C(=O)CCc3ccccc3)C2)c1` (stereo unspecified), the cytotoxicity at 10 µM is -20%. Turning to `CCc1nnc(CNCC2CCCN2c2cccnn2)o1` (stereo unspecified), the cytotoxicity at 10 µM was -10.7%. Next, `CN1CCN(CCO)C(=O)C12CCN(c1nccs1)CC2`: 3.88%; `CS(=O)(=O)N1CCN2C(=O)N(C3CCCCC3)C[C@H]2C1`: 7.77%; `O=S(=O)(c1cnccc1N1CCN(CCO)CC1)N1CCOCC1`: -8.49%.

In the case of `CN(C)S(=O)(=O)c1csc(C(=O)N2CCSCC2)c1`, the cytotoxicity at 10 µM was -51.6%. With `CCOC(=O)N1CCCC2(CCN(Cc3ccccc3C#N)C2)C1` (stereo unspecified), the cytotoxicity at 10 µM amounted to 3.37%. Turning to `Cc1ccc(OCCC(=O)N(C)CC(=O)Nc2cc(C)on2)c(C)c1`, the cytotoxicity at 10 µM is -16.9%. As to `COc1cc(CN2CC[C@H](NC(C)=O)[C@@H](O)CC2)ccc1F`, the cytotoxicity at 10 µM is -9.19%. The result for `CC(C)Oc1cc(N2CCC(N3CCC(O)CC3)CC2)nc(N)n1` reads -12.2%. Next, `COCCCN(CCOC)C(=O)Nc1ccc(C)cc1C`: 4.16%.

In the case of `CC(O)c1cccc(N2CCC3(CCC(=O)N(C4CCCC4)C3)CC2)n1` (stereo unspecified), the cytotoxicity at 10 µM was -3.56%.

Turning to `COc1ccnc(N2CCN(C(=O)c3cccc(C#N)c3)CC2)n1`, the cytotoxicity at 10 µM is -18.2%.

As for `CN(C)CC1(O)CCN(C(=O)Cc2ccc3c(c2)CCCC3)C1` (stereo unspecified), the cytotoxicity at 10 µM was -7.75%.

Take `Cc1cc(F)ccc1S(=O)(=O)NCC(O)c1cccn1C` (stereo unspecified): the cytotoxicity at 10 µM was -5.62%.

As for `Cc1cc(S(=O)(=O)Nc2onc(C)c2C)sc1C`, the cytotoxicity at 10 µM is 5.54%. Next, `CC(C)(C)CN1CCCC(c2nccnc2Nc2cnccn2)C1` (stereo unspecified): 5.37%. Next, `Cc1n[nH]c(C)c1NC(=O)CN1CCc2c(nc(C(C)C)n2C)C1`: -5.68%. Next, `COc1ccc2c(C)nc(N3CCN([C@H]4CCCC[C@@H]4O)CC3)nc2c1`: 7.24%; `O=C(NS(=O)(=O)Cc1ccon1)c1ccsc1`: -14.2%.

For the molecule `Cc1nnc2n1CC(CNCc1nc(-c3ccsc3)no1)CC2` (stereo unspecified), the cytotoxicity at 10 µM is -4.68%. Next, `CCN1CCC(N[C@@H]2CC[C@@H]2NC(=O)Cc2csc(C)n2)CC1`: 1.82%; `CC(C)[C@@H]1CN(S(=O)(=O)Cc2ccccc2)C[C@H]1C(=O)O`: -1.05%; `CCOc1ccccc1CN1CCc2nc3ccsc3c(=O)n2CC1`: -5.81%. The result for `Nc1cc(-c2c[nH]nc2C2CCCCN2C(=O)C2CCCC2)ccn1` (stereo unspecified) reads 12%; that for `C/C=C(\C)CN1CCC2(CCC(=O)N2OCc2ccccc2F)CC1`, 5.24%; that for `O=C(N[C@H]1CN[C@H]2CCCO[C@H]21)c1cccnc1`, -9.99%. The result for `O=C(NCCCn1ccnc1)N1CCCC1c1cccs1` (stereo unspecified) reads -8.31%; that for `CCc1nc(C2CCCN2C(=O)c2cnc[nH]2)no1` (stereo unspecified), -13.6%. For `CNC(=O)c1cc2c(nc1NCC1CC1)CCNCC2`, the cytotoxicity at 10 µM is -0.966%. As to `O=C(c1ccoc1)N1CC[C@@H]2[C@H]1CCC(=O)N2c1ccccc1`, the cytotoxicity at 10 µM is -0.362%. Next, `O=C(CCc1cc(Cl)no1)N1CCC(c2cc3ncccc3cn2)CC1`: 4.76%.

In the case of `COc1cccc(C(O)Cn2ncc3ncccc3c2=O)c1` (stereo unspecified), the cytotoxicity at 10 µM was -2.45%. Next, `CNC(=O)NC(=O)CSc1ccc2c(c1)CCC2`: 19.6%. On to `C[C@@H]1CN(c2nc(N)nc3c2CCC3)CC[C@@]1(O)C1CCC1`, for which the cytotoxicity at 10 µM stood at 36.9%. Next, `O=C(c1cscn1)N1CC[C@@H]2[C@@H]1CCN2CC1CCOC1` (stereo partly specified): -2.36%. For `CC(O)CN1CCC(CNCCOCC(F)(F)F)CC1` (stereo unspecified), the cytotoxicity at 10 µM amounted to 4.91%. In the case of `CC1CCN(c2nc(O)cc(C3CC(=O)N(C4CCCCC4)C3)n2)CC1` (stereo unspecified), the cytotoxicity at 10 µM was found to be 3.81%.

Consider `COCCC(=O)N1CCCC2(CCN(c3ccccc3)C2=O)C1` (stereo unspecified), for which the cytotoxicity at 10 µM is -1.66%. Next, `Cc1noc(C(C)C)c1C(=O)N1CCC(n2cccn2)CC1`: -4.32%.

Regarding `Fc1ccc(CNCCn2cccn2)c(F)c1`, the cytotoxicity at 10 µM was 8.59%. The result for `Cc1cccnc1CN(C)C(C(=O)O)c1ccc(C(C)(C)C#N)cc1` (stereo unspecified) reads 0.566%; that for `Cc1noc(C)c1CCC(=O)NCC1(O)CCCN(c2ccccn2)C1` (stereo unspecified), -3.95%; that for `Cc1noc(C(C)C)c1C(=O)NCC(c1ccccc1)N(C)C` (stereo unspecified), -7.72%.

Turning to `COc1cc2c(cc1OC)CN(C(C(=O)O)c1c(C)nn(C)c1C)CC2` (stereo unspecified), the cytotoxicity at 10 µM is -3.14%. With `c1nc2n(n1)CC(NCc1csc(-c3ccsc3)n1)CC2` (stereo unspecified), the cytotoxicity at 10 µM was 3.79%. As for `COCCNC(=O)c1sc2ccccc2c1C1CCC(CN)CC1` (stereo unspecified), the cytotoxicity at 10 µM is -2.98%. The result for `O=C(CCc1cc2n(n1)CCN(Cc1ncc[nH]1)C2)N1CCCC1` reads -5.77%; that for `CS(=O)(=O)NCCCn1ccc2ccccc21`, 4.77%; that for `CC(C)C(C)NC(=O)Nc1ccccc1CN1CCOCC1` (stereo unspecified), 0.795%.

On to `CN1[C@H](CN2CCCC2)C[C@@H]2CN(C(=O)c3cnccn3)CC[C@@H]21`, for which the cytotoxicity at 10 µM was 10.6%. In the case of `COCCOCC(=O)N1C[C@@H]2CC[C@H](Oc3ccccc3F)[C@@H]2C1`, the cytotoxicity at 10 µM was -1.96%.

In the case of `Cn1cccc1C(=O)N1CCC2(CCCN2Cc2ccccc2)CC1`, the cytotoxicity at 10 µM stood at 0.929%. As for `CN(C)CCn1ccnc1C1CCCN(C(=O)CCc2cccnc2)C1` (stereo unspecified), the cytotoxicity at 10 µM is -3.64%. On to `CN(CCCc1nccn1C)c1nccc(-c2cc(C(=O)O)ccn2)n1`, for which the cytotoxicity at 10 µM was -4.9%. The result for `CCn1c(C2CCNCC2)nn(CCn2ccc(C)n2)c1=O` reads 2.6%.

Turning to `CCCc1noc(CN2CCCC2c2noc(C3CC3)n2)n1` (stereo unspecified), the cytotoxicity at 10 µM was -13%.

Regarding `Cc1nn(C)c(N(C)C)c1CNCc1cccnc1OC(C)C`, the cytotoxicity at 10 µM is -0.924%. Next, `Cc1nn(CCNC(C)Cn2ccnc2)c(C)c1Cl` (stereo unspecified): -5.19%.
